Data on eight compounds can be found in ChEMBL document CHEMBL4364334, “Synthesis, biological evaluation and molecular modeling of novel selective COX-2 inhibitors: sulfide, sulfoxide, and sulfone derivatives of 1,5-diarylpyrrol-3-substituted scaffold” (Bioorg Med Chem, 2019).

For assay [1], the system named is Rattus norvegicus. Description: Anti-inflammatory activity in rat assessed as effect on carrageenan-induced hyperalgesia by measuring paw pressure tolerance at 20 mg/kg, po administered as single dose preincubated with carrageenan for 4 hrs and followed by compound treatment and measured after 30 mins by paw-pressure test (reference value: 33.9 +/- 3.7 g). Format: functional.

The subject of assay [2] is Rattus norvegicus. Description: Anti-inflammatory activity in rat assessed as effect on carrageenan-induced hyperalgesia by measuring paw pressure tolerance at 20 mg/kg, po administered as single dose preincubated with carrageenan for 4 hrs and followed by compound treatment and measured after 90 mins by paw-pressure test (reference value: 36.7 +/- 4 g). Format: functional.

For assay [3], the system named is Mus musculus. Description: Antinociceptive activity in Swiss albino mouse model of acetic-acid-induced writhing assessed as inhibition of writhing numbers at 40 mg/kg, po measured starting 5 mins post acetic acid challenge for 10 mins (reference value: 30.5 +/- 3.7).
In assay [4] the target is T1, Prostaglandin G/H synthase 1 (Mus musculus, UniProt P22437).
T1 sequence (P22437 whole entry): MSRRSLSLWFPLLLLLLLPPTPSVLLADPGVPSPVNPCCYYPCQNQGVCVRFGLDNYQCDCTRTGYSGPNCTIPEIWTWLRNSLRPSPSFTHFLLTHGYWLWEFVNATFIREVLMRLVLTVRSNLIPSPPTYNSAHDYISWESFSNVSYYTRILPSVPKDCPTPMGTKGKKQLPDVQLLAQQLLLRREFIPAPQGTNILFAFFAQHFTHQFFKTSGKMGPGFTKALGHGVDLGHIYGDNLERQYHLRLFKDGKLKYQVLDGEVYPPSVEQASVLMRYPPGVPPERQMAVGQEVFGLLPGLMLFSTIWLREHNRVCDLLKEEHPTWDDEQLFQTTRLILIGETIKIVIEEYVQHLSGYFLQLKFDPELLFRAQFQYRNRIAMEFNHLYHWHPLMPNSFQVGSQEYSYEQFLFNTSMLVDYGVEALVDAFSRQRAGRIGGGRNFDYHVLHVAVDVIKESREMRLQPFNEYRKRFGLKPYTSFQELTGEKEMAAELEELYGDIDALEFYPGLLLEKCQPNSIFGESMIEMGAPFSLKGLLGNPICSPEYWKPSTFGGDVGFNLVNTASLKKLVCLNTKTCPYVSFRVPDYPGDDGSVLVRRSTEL
Kind of assay: Inhibition of COX-1 in mouse J774 cells assessed as inhibition of PEG2 production using arachidonic acid as substrate pretreated for 15 mins followed by substrate addition measured after 30 mins by radioimmuno assay. The class given is cell-based. An outline of the steps: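 Murine J774 macrophages were adhered 2 h at 37 °C in 5% CO2 and given fresh medium. They were pretreated 15 min with compound (10 µM; 0.1–1 µM when inhibition exceeded 50%), then incubated 30 min at 37 °C with 15 µM arachidonic acid. Supernatant PGE2 was measured by RIA. Values are means of 3 experiments of % inhibition versus control, with IC50 from a sigmoidal variable-slope fit.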

In assay [5] the test system is Rattus norvegicus. Kind of assay: Anti-inflammatory activity in rat assessed as effect on carrageenan-induced hyperalgesia by measuring paw pressure tolerance at 20 mg/kg, po administered as single dose preincubated with carrageenan for 4 hrs and followed by compound treatment and measured after 60 mins by paw-pressure test (reference value: 37.2 +/- 3.5 g). The class given is functional.

The subject of assay [6] is Rattus norvegicus. Kind of assay: Antiinflammatory activity in rat assessed as inhibition of carrageenan-induced paw edema by measuring paw volume at 20 mg/kg, po administered as single dose preincubated with carrageenan for 4 hrs and followed by compound treatment and measured after 1 hr by plethysmometer relative to untreated control. The class given is functional. On the technique in general: The carrageenan paw model is a standard test of acute inflammation.

Assay [7] relates to Rattus norvegicus. Description: Antiinflammatory activity in rat assessed as effect on carrageenan-induced paw edema by measuring paw volume at 20 mg/kg, po administered as single dose preincubated with carrageenan for 4 hrs and followed by compound treatment and measured after 30 mins by plethysmometer (reference value: 2.78 +/- 0.09 ml). The class given is functional.
Assay [8] addresses T2, Prostaglandin G/H synthase 2 (Mus musculus, UniProt Q05769).
T2 sequence (Q05769 whole entry): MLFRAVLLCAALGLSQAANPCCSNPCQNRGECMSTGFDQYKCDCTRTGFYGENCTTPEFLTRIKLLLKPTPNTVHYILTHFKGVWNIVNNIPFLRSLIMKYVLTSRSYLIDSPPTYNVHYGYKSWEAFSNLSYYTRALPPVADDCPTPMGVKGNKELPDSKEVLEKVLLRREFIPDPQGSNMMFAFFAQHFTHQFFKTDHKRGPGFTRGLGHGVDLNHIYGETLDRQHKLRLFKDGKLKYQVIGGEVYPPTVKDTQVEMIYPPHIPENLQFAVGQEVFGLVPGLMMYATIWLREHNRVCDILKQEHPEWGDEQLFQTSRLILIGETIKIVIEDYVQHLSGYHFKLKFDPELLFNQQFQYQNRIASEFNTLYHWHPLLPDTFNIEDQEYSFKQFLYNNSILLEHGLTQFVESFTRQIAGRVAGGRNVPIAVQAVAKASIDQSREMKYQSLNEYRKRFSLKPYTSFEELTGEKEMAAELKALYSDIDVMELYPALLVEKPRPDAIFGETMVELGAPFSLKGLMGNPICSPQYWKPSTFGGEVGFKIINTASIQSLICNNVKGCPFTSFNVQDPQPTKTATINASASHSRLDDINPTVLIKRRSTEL
Kind of assay: Inhibition of COX-2 in LPS-induced mouse J774 cells assessed as inhibition of PEG2 production after 24 hrs by radioimmuno assay. The class given is cell-based.

The subject of assay [9] is Mus musculus. Kind of assay: Antinociceptive activity in Swiss albino mouse model of acetic-acid-induced writhing assessed as inhibition of writhing numbers at 10 mg/kg, po measured starting 5 mins post acetic acid challenge for 10 mins (reference value: 30.5 +/- 3.7). (Writhing tests count abdominal constrictions after an irritant is injected.)
The test system of assay [10] is Mus musculus. Kind of assay: Antinociceptive activity in Swiss albino mouse model of acetic-acid-induced writhing assessed as inhibition of writhing numbers at 20 mg/kg, po measured starting 5 mins post acetic acid challenge for 10 mins (reference value: 30.5 +/- 3.7).
Assay [11] is filed under the species Mus musculus. Description: Selectivity index, ratio of IC50 for inhibition of COX-1 in mouse J774 cells to IC50 for inhibition of COX-2 in LPS-induced mouse J774 cells. Format: cell-based.

Turning to `CCCSCCc1cc(-c2ccc(S(C)(=O)=O)cc2)n(-c2ccc(F)cc2)c1C`, the Activity in assay [1] was found to be 57.3 g; in assay [2], 41.9 g; in [3], 15.9; in assay [5], 50.4 g; in assay [7] it was 1.75 mL; in [9] it was 28.7. In assay [10], the Activity came out at 17.4. Further, the half-maximal inhibitory concentration (IC50) (usually the concentration that gives 50% inhibition) in assay [4] was greater than 10000 nM; in assay [8] it was 11 nM. In assay [6], the inhibition in vivo (as a rule, the change of the read-out against control, counted positive when it falls) at 20 mg/kg was found to be 100%. Further, in assay [11], the Ratio IC50 is greater than 909.
Take `CCC[S+]([O-])CCc1cc(-c2ccc(S(C)(=O)=O)cc2)n(-c2ccc(F)cc2)c1C` (centres undefined): the Activity in [1] came to 53.5 g; in [2] it was 38.2 g; in assay [3], 20.3; in assay [5], 42.5 g; in assay [7], 1.55 mL; in assay [9], 28.8. Moreover, in assay [10], the Activity was found to be 23.4. Moreover, the IC50 in [4] is greater than 10000 nM; in assay [8] it was 40 nM. The inhibition in vivo at 20 mg/kg in assay [6] was determined as 100%. The Ratio IC50 in [11] was greater than 250.
For `CCCS(=O)(=O)CCc1cc(-c2ccc(S(C)(=O)=O)cc2)n(-c2ccc(F)cc2)c1C`, the IC50 was greater than 10000 nM in [4] and 44 nM in [8]. In addition, in [11], the Ratio IC50 is greater than 227.
Consider `CCCSCCc1cc(-c2ccc(S(C)(=O)=O)cc2)n(-c2cccc(F)c2)c1C`, for which the Activity in [1] turned out to be 41.5 g; in [2] it was 37.2 g; in assay [3] it was 23.7; in [5], 38.8 g; in assay [7], 1.74 mL; in assay [9], 30.3. Moreover, the Activity in assay [10] turned out to be 23.4. Moreover, the 50% inhibitory concentration (IC50) in assay [4] was greater than 10000 nM; in assay [8], 285 nM. Also, in [6], the inhibition in vivo at 20 mg/kg is 100%. The Ratio IC50 in assay [11] was greater than 24.
As for `CCC[S+]([O-])CCc1cc(-c2ccc(S(C)(=O)=O)cc2)n(-c2ccccc2)c1C` (centres undefined), the results for the half-maximal inhibitory concentration (IC50) in assay [4] and in assay [8] were greater than 10000 nM and 60 nM, respectively. For the same compound, the Ratio IC50 in assay [11] is greater than 167.
As for `Cc1c(CCOCCO)cc(-c2ccc(S(C)(=O)=O)cc2)n1-c1ccc(F)cc1`, the half-maximal inhibitory concentration (IC50) in [4] is greater than 10000 nM.
For the compound `CCCS(=O)(=O)CCc1cc(-c2ccc(S(C)(=O)=O)cc2)n(-c2ccccc2)c1C`, the figures for the IC50 in [4] and in assay [8] were greater than 10000 nM and 34 nM, respectively. Besides, the Ratio IC50 in assay [11] is greater than 294.
Turning to `CCCSCCc1cc(-c2ccc(S(C)(=O)=O)cc2)n(-c2ccccc2)c1C`, the Activity turned out to be 46 g in assay [1]; 40.2 g in [2]; 26.4 in [3]; 40.3 g in assay [5]; 1.69 mL in assay [7]; 32.6 in [9]. The Activity in [10] worked out at 25.9. Also, the IC50 in assay [4] is greater than 10000 nM; in assay [8] it was 14 nM. In assay [6], the inhibition in vivo at 20 mg/kg is 100%. Further, the Ratio IC50 in [11] is greater than 714.
